Screening data deposited in PubChem BioAssay by Broad Institute.
Only some compounds are listed: those with a hit (about 2.9% of all), similar ones and a draw of the others.
Env fusion inh: blocks HIV Env-driven cell-cell fusion; HeLa-JRFL Env/CEM21 cell fusion, luciferase; inhibition, % at 12.3 µM; 1.1% of 360,000 active; AID 651610;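 active means mean replicate inhibition score of at least 50 and every replicate individually at or above 50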
CDK5 p35 inh: CDK5/p35 (human) kinase inhibition; Q00535+Q15078; Recombinant CDK5/p35, ADP-Glo luminescence, 60 min; inhibition, % at 10 µM; 0.01% of 330,000 active; AID 488839;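 active means highest replicate inhibition of at least 50% and at least 75% of replicates reaching 50%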
INS-1E GSIS act: GLuc luminescence reporter in INS-1E cells, primary screen for activators of glucose-dependent secretion of insulin; INS-1E GLuc reporter insulin secretion, 2-3 h; activation, % at 16.6 µM; 0.61% of 370,000 active; AID 743287;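 active means lowest replicate activation of at least 40%, so every replicate reaches that level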
Cneo AK release: causes C. neoformans cell lysis; adenylate kinase release luminescence, 4 h; normalised: neutral wells 0, clomiphene wells 100; lysis activity, % at 15 µM; 0.2% of 360,000 active;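 active means mean lysis activity across replicates of at least 80%, whatever share of replicates individually reach that level; inactive means mean lysis activity below 80%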
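Test system: log-phase Cryptococcus neoformans yeast cells; Quantity: yeast cell density of 5 × 10^6 cells/mL; Buffer or medium: YPD; Doses: single compound concentration per well; Timing: 4 h at 37 °C static, read 1 h later; Measured by: AK luminescence; Read-out basis: lysis from increased AK signal; Control set: Clomiphene as positive control.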
PAX8 reporter: inhibitors of PAX8 transcriptional activity in RMG-I cells | RMG-I TPO-luciferase reporter, SteadyGlo, 24 h | inhibition, % at 12.6 µM | 1.2% of 360,000 active;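 active means mean replicate inhibition at least 60% with every replicate also reaching 60%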;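 further: luciferase light reporting Pax8 driven TPO promoter activity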
dFosB act-1: activators of mouse delta FosB homodimer. purified delta FosB, TAMRA-CDK5 oligo fluorescence polarization; percent of positive-control signal above neutral wells. activation, % at 25 µM. 0.99% of 340,000 active. P13346;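 active means mean activation above about 17%, with every replicate also reaching it, limit read from the data, passing the limit was not always enough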
Target sequence (P13346 whole entry, looked up): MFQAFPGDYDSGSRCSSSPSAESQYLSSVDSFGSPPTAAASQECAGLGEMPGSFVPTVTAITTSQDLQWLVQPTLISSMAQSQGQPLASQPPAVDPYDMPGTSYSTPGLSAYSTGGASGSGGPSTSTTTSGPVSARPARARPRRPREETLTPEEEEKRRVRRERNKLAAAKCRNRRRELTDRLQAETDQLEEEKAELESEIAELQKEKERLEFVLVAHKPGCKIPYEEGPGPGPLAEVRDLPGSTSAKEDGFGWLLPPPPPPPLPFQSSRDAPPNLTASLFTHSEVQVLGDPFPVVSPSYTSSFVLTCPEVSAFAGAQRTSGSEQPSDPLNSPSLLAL
dFosB act-2: delta FosB (mouse) homodimer activation; shares compounds with dFosB act-1; purified delta FosB, TAMRA-CDK5 oligo fluorescence polarization; normalised: neutral wells 0, positive control 100; activation, % at 24.9 µM; 2,400 tested, under 10 active; AID 588690;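 active means highest replicate activation at or above 34% and every replicate reaching that threshold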;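 further: higher polarization means more probe DNA bound by delta FosB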
Numbers stand for hits.

Cc1cccc(NC(=O)c2cc(S(=O)(=O)N3CCc4ccccc43)cn2C)c1C was read as Env fusion inh inactive, CDK5 p35 inh inactive, INS-1E GSIS act inactive, Cneo AK release inactive, PAX8 reporter inactive, dFosB act-1 40.1 and dFosB act-2 inactive.
Cc1ccc(C(=O)Nc2ccc3c(c2)C(=O)NC3=O)cc1 was read as Env fusion inh inactive, CDK5 p35 inh inactive, INS-1E GSIS act inactive, Cneo AK release inactive, PAX8 reporter inactive, dFosB act-1 35 and dFosB act-2 inactive.
For COc1ccc(OC)c(NC(=O)C(C)OC(=O)c2cc3ccccc3[nH]2)c1 (stereo not given) the results were Env fusion inh 58, CDK5 p35 inh inactive, INS-1E GSIS act inactive, Cneo AK release inactive, PAX8 reporter inactive, dFosB act-1 19 and dFosB act-2 inactive.
`CC(C)NC(=O)Nc1ccc2c(c1)C(=O)N([C@@H](C)CO)C[C@H](C)[C@@H](CN(C)C(=O)Nc1ccccc1)O2` gave Env fusion inh inactive, INS-1E GSIS act inactive, Cneo AK release inactive and PAX8 reporter inactive.
O=C(Nc1ccc(F)cc1)N[C@H]1CC[C@@H](CC(=O)N2CCOCC2)O[C@@H]1CO was read as Env fusion inh inactive, INS-1E GSIS act inactive, Cneo AK release inactive and PAX8 reporter inactive.
Screening C[C@@H]1CCCCO[C@H](CN(C)C(=O)Nc2ccc(F)cc2)[C@H](C)CN([C@@H](C)CO)C(=O)c2cc(NC(=O)Nc3ccccc3)ccc2O1 returned Env fusion inh inactive, INS-1E GSIS act inactive, Cneo AK release inactive and PAX8 reporter inactive.
For C[C@@H]1CCCCO[C@H](CN(C)C(=O)Nc2ccc3c(c2)OCO3)[C@H](C)CN([C@@H](C)CO)C(=O)c2cc(NC(=O)Nc3cccc4ccccc34)ccc2O1 the results were Env fusion inh inactive, INS-1E GSIS act inactive, Cneo AK release inactive and PAX8 reporter inactive.
For Cc1nonc1NC(=O)c1oc2ccc(F)cc2c1C the results were Env fusion inh inactive, CDK5 p35 inh inactive, INS-1E GSIS act inactive, Cneo AK release inactive, PAX8 reporter inactive, dFosB act-1 28.9 and dFosB act-2 inactive.
Cc1csc(Nc2nc(N)c(C(=O)Nc3cc(Cl)ccc3F)o2)n1 was read as Env fusion inh inactive, CDK5 p35 inh inactive, INS-1E GSIS act inactive, Cneo AK release inactive, PAX8 reporter inactive, dFosB act-1 20 and dFosB act-2 inactive.
O=C(C[C@@H]1CC[C@@H](NC(=O)NC2CCCC2)[C@@H](CO)O1)NCc1ccc(F)cc1 was read as Env fusion inh inactive, INS-1E GSIS act inactive, Cneo AK release inactive and PAX8 reporter inactive.
`Cc1ccc(NC(=O)C2CC(=O)Nc3nc4ccccc4n32)c(C)c1` (stereo not given) gave Env fusion inh inactive, CDK5 p35 inh inactive, INS-1E GSIS act inactive, Cneo AK release inactive, PAX8 reporter inactive, dFosB act-1 47 and dFosB act-2 inactive.
COC(=O)c1ccc(C(=O)Nc2ccc3nc(-c4cccnc4)[nH]c3c2)cc1 was read as Env fusion inh inactive, CDK5 p35 inh inactive, INS-1E GSIS act inactive, Cneo AK release inactive, PAX8 reporter inactive, dFosB act-1 46.9 and dFosB act-2 inactive.
Screening COCC#Cc1ccc2c(c1)O[C@@H](CN(C)C(=O)CN(C)C)[C@@H](C)CN([C@H](C)CO)S2(=O)=O returned Env fusion inh inactive, INS-1E GSIS act inactive and Cneo AK release inactive.
C=CCCC(=O)N1C[C@H]2CON(C)[C@H]2C[C@H]1c1ccccc1Br was read as Env fusion inh inactive, CDK5 p35 inh inactive, INS-1E GSIS act inactive, Cneo AK release inactive, PAX8 reporter inactive and dFosB act-1 inactive.
COc1ccccc1-c1ccc(C2[C@H]3CNC[C@@H]2N3Cc2cc(-c3ccccc3)on2)cc1 (stereo not given in full) was read as INS-1E GSIS act inactive and PAX8 reporter inactive.
CC(C)c1onc(C(=O)N2CCN(c3ccccc3)CC2)c1[N+](=O)[O-] was read as Env fusion inh inactive, CDK5 p35 inh inactive, INS-1E GSIS act inactive, Cneo AK release inactive, PAX8 reporter inactive and dFosB act-1 inactive.
Screening O=C(N/N=C/c1ccco1)c1cc(-c2ccc(Cl)cc2)n[nH]1 returned Env fusion inh inactive, CDK5 p35 inh inactive, INS-1E GSIS act inactive, PAX8 reporter inactive, dFosB act-1 25 and dFosB act-2 inactive.
